Test results: ChEMBL document CHEMBL1124509, “Synthesis, cytotoxicity, and antiviral activity of certain 7-[(2-hydroxyethoxy)methyl]pyrrolo[2,3-d]pyrimidine nucleosides related to toyocamycin and sangivamycin” (J Med Chem, 1989)
pIC50: −log10 of the molar value.

What was measured:
[1] = Cytotoxicity against Monkey kidney cells(BSC-1 cells); assay type: cell-based; conditions: Cercopithecidae
[2] = system: L1210; test: Antiproliferative testing in vitro and its ability to inhibit the growth of L1210 murine leukemia cells determined at a concentration of 10 uM.; assay type: functional, Mus musculus; parameters: scale not given: the % may be the effect or the level left
Procedure, shortened: (§1)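 L1210 mouse leukemia cells grown in static suspension culture in Fischer's medium for 3 days with test compound. Growth rate was taken as the slope of semilog cell number versus time, expressed as control doubling time as percent of treated doubling time, i.e. treated growth relative to control.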

[3] = system: Human alphaherpesvirus 1; test: Antiviral activity was determined against Herpes simplex virus type 1 by Plaque-reduction assay; assay type: functional, organism-based
Procedure, shortened: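 BSC-1 monolayers (MEM with Earle's salts, 10% FBS) infected with HSV-1 strain S-148, about 100 PFU per 0.2 mL; compound dissolved in overlay medium; plaques counted. IC50 by regression of percent inhibition on log concentration. Acyclovir or ganciclovir positive control, with sets rejected beyond 1.5 SD of control mean.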

[4] = species on record: Homo sapiens; test: Cytotoxicity against Normal human diploid cells (human foreskin fibroblasts cells); conditions: Fibroblast
[5] = system: Human betaherpesvirus 5; test: Antiviral activity against Human cytomegalovirus in a plaque-reduction assay; assay type: functional, organism-based
Procedure, shortened: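 HFF monolayers (MEM with Earle's salts, 10% FBS) infected with plaque-purified Towne strain HCMV, about 50 PFU per 0.2 mL inoculum; compound dissolved in overlay medium; plaques counted. IC50 from linear regression of percent inhibition against log concentration. Ganciclovir or acyclovir positive control run; sets rejected if control deviated >1.5 SD from its mean.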

[6] = system: L1210; test: Antiproliferative testing in vitro and its ability to inhibit the growth of L1210 murine leukemia cells determined at a concentration of 100 uM.; assay type: functional, Mus musculus; procedure, shortened: as §1
[7] = Cytotoxicity against human neoplastic cell line (KB); assay type: cell-based
Procedure, shortened: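 KB cells (MEM with Hank's salts, 5% FBS) exposed to compound; incorporation of radioactive precursors, including [3H]dThd, into DNA, RNA and protein measured. An IC50 for each was obtained by regression on log concentration, and the three IC50s were averaged. Averages of two to four experiments.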

[8] = system: L1210; test: Antiproliferative testing in vitro and its ability to inhibit the growth of L1210 murine leukemia cells determined at a concentration of 10 uM.; parameters: scale not given: the % may be the effect or the level left

Row | SMILES | pIC50 [1] | Control [2] [%] | pIC50 [3] | pIC50 [4] | pIC50 [5] | Growth rate, % of control [6] [%] | pIC50 [7] | Control [8] [%]
1 | COC(=N)c1cn(COCCO)c2ncnc(N)c12 | < 4.00 | 108 | < 4.00 | < 4.00 | < 4.00 | – | – | –
2 | NC(=O)c1cn(COCCO)c2ncnc(N)c12 | < 4.00 | – | < 4.00 | < 3.49 | < 3.49 | 100 | < 4.00 | –
3 | N#Cc1cnc2n(COCCO)cnc(N)c1-2 | < 4.00 | – | < 4.00 | < 3.49 | < 3.49 | – | – | –
4 | CC(=O)OCCOCn1cc(C#N)c2c(N)ncnc21 | < 4.00 | – | < 4.00 | < 4.00 | < 4.00 | – | – | –
5 | NC(=NO)c1cn(COCCO)c2ncnc(N)c12 | < 4.00 | – | < 4.00 | < 4.00 | < 4.00 | 89 | – | –
6 | NC(=S)c1cn(COCCO)c2ncnc(N)c12 | < 4.00 | – | < 4.00 | 4.00 | 4.96 | – | < 4.00 | 93
7 | N#Cc1cn(COCCO)c2ncnc(N)c12 | < 3.49 | – | < 3.49 | < 4.00 | < 4.00 | 100 | < 4.00 | –
8 | Nc1nc2c(ncn2COC(CO)CO)c(=O)[nH]1 [GANCICLOVIR] | < 4.00 | – | 5.64 | < 4.00 | 5.10 | – | 3.00 | –
9 | Nc1ncnc2c1ccn2COCCO | < 4.00 | – | < 4.00 | < 4.00 | < 4.00 | – | < 3.49 | –
10 | NNC(=O)c1cn(COCCO)c2ncnc(N)c12 | < 4.00 | – | < 4.00 | < 4.00 | < 4.00 | 92 | – | –
11 | Nc1nc2c(ncn2COCCO)c(=O)[nH]1 [ACYCLOVIR] | < 4.00 | – | 5.41 | < 4.00 | – | – | < 4.00 | –
